# Published values pooled from the literature.
# Target: MAP/microtubule affinity-regulating kinase 3 (MARK3, Homo sapiens, UniProt P27448)
SMILES,effect on,action,method,cells,concentration,quantity,value
c1cc(CN2CCOCC2)cc(Nc2ncc(C3CC3)c(NCCc3c[nH]cn3)n2)c1,enzyme activity,inhibitor,radiometric,,1 µM,remaining activity,0%
COc1cc(Nc2cnc(C#N)c(O[C@H](C)CN(C)C)n2)ncc1-c1cnn(C)c1,enzyme activity,inhibitor,radiometric,,10 µM,remaining activity,69%
NS(=O)(=O)c1ccc(CNc2nc(Nc3cccc(CN4CCOCC4)c3)ncc2C2CC2)cc1,enzyme activity,inhibitor,radiometric,,1 µM,remaining activity,109%
CCOC(=O)c1cc2cc(-c3cc(C(=O)NCc4ccc(C(=O)O)cc4)nn3C)ccc2[nH]1,cell-free assay,,competition with immobilised ligand,,0.1 µM,remaining binding,93%
CN1CC(Oc2cnc(C#N)cc2-c2ccn3nc(NC(=O)C4CC4)cc3c2)C1,enzyme activity,inhibitor,,,1 µM,inhibition,17%
Nc1nc(Nc2ccccc2)sc1C(=O)c1c(F)cccc1F,enzyme activity,inhibitor,,,10 µM,remaining activity,25%
Cc1nn(CC(F)(F)F)cc1Nc1ncc(Br)c(NCCc2cnc[nH]2)n1,enzyme activity,inhibitor,radiometric,,1 µM,remaining activity,68%
Cc1cc(NC(=O)c2cccc(S(F)(F)(F)(F)F)c2)cc(-n2ccn3nc(-c4cccnc4)cc23)c1,cell-free assay,,competition with immobilised ligand,,1 µM,remaining binding,100%
COc1cc2ncnc(Nc3ccc(Oc4ccccc4)c(C)c3C)c2cc1OC,enzyme activity,inhibitor,,,1 µM,inhibition,-4%
CS(=O)(=O)Nc1cccc(-c2csc(NC(=O)CSc3nc4nccnc4c(=O)n3CCc3ccccc3)n2)c1,enzyme activity,inhibitor,,,10 µM,inhibition,1%
O=C(NCCCNc1nc(Nc2cccc(NC(=O)N3CCCC3)c2)ncc1I)c1cccs1,enzyme activity,inhibitor,radiometric,,1 µM,remaining activity,-4%
COc1ccc(COc2ccc(Cc3cnc(N)nc3N)cc2OC)cc1,cell-free assay,,,,0.5 µM,remaining signal,103%
FC(F)(F)Oc1cccc(-c2cnc3ccc(-c4ccncc4)nn23)c1,enzyme activity,inhibitor,radiometric,,1 µM,activity vs control,91%
CNc1cc(Oc2cc(C(=O)Nc3cc(N4CCN(C)CC4)cc(C(F)(F)F)c3)ccc2C)ncn1,target engagement in cells,inhibitor,chemoproteomics,Huh-7,1 µM,inhibition,-18.5%
Nc1ncnc2occ(-c3ccc(NC(=O)Nc4cc(C(F)(F)F)ccc4F)cc3)c12,cell-free assay,inhibitor,,,20 µM,remaining signal,15%
NS(=O)(=O)c1ccc(CNc2ccnc(Nc3cccc(CN4CCOCC4)c3)n2)cc1,enzyme activity,inhibitor,radiometric,,1 µM,remaining activity,113%
O=C(NS(=O)(=O)c1ccc(NCC2CCOCC2)c([N+](=O)[O-])c1)c1ccc(N2CCN(Cc3ccc(C(F)(F)F)cc3-c3ccc(Cl)cc3)CC2)cc1Oc1cnc2[nH]ccc2c1,cell-free assay,,competition with immobilised ligand,,1 µM,remaining binding,100%
CCCS(=O)(=O)Nc1ccc(F)c(C(=O)c2c[nH]c3ncc(-c4ccc(Cl)cc4)cc23)c1F,enzyme activity,inhibitor,,,1 µM,inhibition,< 10%
C[C@H](c1ccnc(Nc2nc3ccc(-c4cc(N(C)C)ncn4)cc3[nH]2)c1)N1CCN(C(=O)CC(F)(F)F)CC1,cell-free assay,,competition with immobilised ligand,,0.1 µM,remaining binding,100%
O=C(Nc1cccc(Nc2ncc(Br)c(NCCc3cnc[nH]3)n2)c1)N1CCCC1,enzyme activity,inhibitor,radiometric,,1 µM,remaining activity,-1%
O=C(Nc1cnc(Oc2ccc(F)cc2)nc1)N1CCc2ncccc2[C@@H]1c1ccc(F)cc1,cell-free assay,,competition with immobilised ligand,,1 µM,remaining binding,100%
CS(=O)(=O)CCNCc1ccc(-c2ccc3ncnc(Nc4ccc(OCc5cccc(F)c5)c(Cl)c4)c3c2)o1,cell-free assay,,,,0.5 µM,remaining signal,95.9%
Cc1cc(C)c(-n2ccn3nc(-c4cccnc4)cc23)cc1NC(=O)c1cc(C#N)cc(S(F)(F)(F)(F)F)c1,cell-free assay,,competition with immobilised ligand,,0.1 µM,remaining binding,85.1%
Cc1nn(CC(F)(F)F)cc1Nc1ncc(C2CC2)c(NCc2ccc(S(N)(=O)=O)cc2)n1,enzyme activity,inhibitor,radiometric,,1 µM,remaining activity,111%
Oc1ccc(-c2nc(-c3ccncc3)c(-c3ccc(F)cc3)[nH]2)cc1,cell-free assay,,,,0.5 µM,remaining signal,105%
Cc1nn(CC(F)(F)F)cc1Nc1nccc(NCCCNC(=O)C2CCC2)n1,enzyme activity,inhibitor,radiometric,,1 µM,remaining activity,126%
CN(C)c1ncnc(-c2ccc3nc(Nc4cc(CN5CCN(C(=O)CC(F)(F)F)CC5)ccn4)[nH]c3c2)c1Cl,cell-free assay,,competition with immobilised ligand,,1 µM,remaining binding,100%
CCCCNc1ncc2c(-c3ccc(F)cc3)nn(C[C@H]3CC[C@H](N)CC3)c2n1,target engagement in cells,inhibitor,chemoproteomics,,20 mM,inhibition,33.9%
CC(=O)N1CCC(c2ccc(C(=O)NC(=N)N)cc2C(F)(F)F)CC1,cell-free assay,,competition with immobilised ligand,,1 µM,remaining binding,88%
O=C(Nc1cnn(-c2csc(C(=O)NC3COC3)c2)c1)Nc1ccccc1Cl,enzyme activity,inhibitor,,,5 µM,remaining activity,98.2%
